Data set [1] deals with Rattus norvegicus. The data set is described as follows: Effect on change in plasma triglycerides (TG) in triton-induced hyperlipidemic rats after peroral administration of 100 mg/kg. It is filed as functional. To be noted: route oral.
For data set [2], the system named is Rattus norvegicus. The data set is described as follows: Effect on change in total cholesterol (TC) in triton-induced hyperlipidemic rats after peroral administration of 100 mg/kg. It counts as functional. To be noted: route oral.
Data set [3] can be described thus: Partition coefficient (logP) (HPLC). It is filed as physicochemical. To be noted: octanol/water. The method in brief: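 Apparent log P* was estimated from reverse-phase HPLC retention time against methyl, ethyl, n-propyl, n-butyl and n-hexyl benzoate standards. Column was C18 at 40 °C with mobile phase CH3OH/0.05 M […] pH 7.4 at 1.0 mL/min, and detection was UV at 230 nm.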

For data set [4], the system named is Rattus norvegicus. The data set is described as follows: Effect on change in plasma triglycerides (TG) in triton-induced hyperlipidemic rats after po administration of 10 mg/kg. It counts as functional.
Data set [5] deals with Rattus norvegicus. As to the kind of experiment: Effect on change in total cholesterol (TC) in triton-induced hyperlipidemic rats after po administration of 10 mg/kg. It counts as functional.

As for `CCOP(=O)(Cc1ccc(-c2nc3ccc(Br)cc3c(=O)n2CC)cc1)OCC`, the Change was less than -42% in the data set on Rattus norvegicus [1] and less than -29% with Rattus norvegicus [2].

As usually defined, the logP is the decadic logarithm of the partition coefficient of the neutral form, usually between octanol and water. Regarding `CC(C)OP(=O)(Cc1ccc(-c2nc3ccc(Br)cc3c(=O)n2C)cc1)OC(C)C`, the Change is less than -37% in the data set on Rattus norvegicus [1] and -11% in the data set with Rattus norvegicus [2]. In data set [3], this molecule had a logP of 4.88.

Regarding `CCOP(=O)(Cc1ccc(-c2nc3ccc(Br)cc3c(=O)n2CC(=O)O)cc1)OCC`, the Change turned out to be 13% with Rattus norvegicus [1] and 5% in the data set on Rattus norvegicus [2].

`CCOP(=O)(Cc1ccc(-c2nc(OC)c3cc(OC)c(OC)cc3n2)cc1)OCC`: the values for the Change in the data set on Rattus norvegicus [1] and in the data set on Rattus norvegicus [2] were less than -86% and less than -60%, respectively. In addition, the logP in data set [3] stood at 4.51.

In the case of `CCOP(=O)(Cc1ccc(-c2nc(O)c3c(F)cccc3n2)cc1)OCC`, the Change in the data set with Rattus norvegicus [1] and in the data set on Rattus norvegicus [2] was -8% each time. In data set [3], this molecule yielded a lipophilicity (logP) of 3.13.

In the case of `CCOP(=O)(Cc1ccc(-c2nc(OCc3ccc(Br)cc3F)c3cc(Br)ccc3n2)cc1)OCC`, the Change in the data set with Rattus norvegicus [1] is -4%; in the data set on Rattus norvegicus [2], less than -12%.

For `CCOP(=O)(Cc1ccc(-c2nc3cc(OC)c(OC)cc3c(=O)n2Cc2ccccc2)cc1)OCC`, the Change was less than -30% in the data set with Rattus norvegicus [4], less than -85% in the data set on Rattus norvegicus [1], less than -15% with Rattus norvegicus [5] and less than -60% in the data set on Rattus norvegicus [2]. This molecule displayed a lipophilicity (logP) in data set [3] of 4.49.

Turning to `CCOP(=O)(Cc1ccc(-c2nc(O)c3ccccc3n2)cc1)OCC`, in data set [3], the logP was 2.55.

Turning to `COc1nc(-c2ccc(CP(=O)(OC)OC)cc2)nc2ccc(Br)cc12`, the Change in the data set with Rattus norvegicus [1] and in the data set on Rattus norvegicus [2] was -9% throughout. In addition, the logP in data set [3] is 5.61.

On to `COc1cc2nc(-c3ccc(CP(=O)(OC)OC)cc3)nc(O)c2cc1OC`, for which the Change with Rattus norvegicus [1] was -11%; in the data set on Rattus norvegicus [2] it was -18%. Further, in data set [3], the logP is 2.6.

For `CCOP(=O)(Cc1ccc(-c2nc(OC)c3c(F)cccc3n2)cc1)OCC`, the Change in the data set on Rattus norvegicus [1] is recorded as -28%; in the data set with Rattus norvegicus [2], -25%. The molecule also came in with a logP in data set [3] of 5.13.

Turning to `CCOP(=O)(Cc1ccc(-c2nc3cccc(F)c3c(=O)n2C)cc1)OCC`, the Change is given as -12% with Rattus norvegicus [1] and less than -15% in the data set on Rattus norvegicus [2]. In addition, the log partition coefficient (logP) in data set [3] was found to be 3.18.

Consider `C=CCn1c(-c2ccc(CP(=O)(OCC)OCC)cc2)nc2cc(OC)c(OC)cc2c1=O`, for which the Change is reported as less than -61% with Rattus norvegicus [4] and less than -41% in the data set on Rattus norvegicus [5].

Consider `C=CCOc1nc(-c2ccc(CP(=O)(OCC)OCC)cc2)nc2cc(OC)c(OC)cc12`, for which the results for the Change with Rattus norvegicus [1] and in the data set on Rattus norvegicus [2] were less than -71% and less than -35%, respectively.

On to `COc1cc2nc(-c3ccc(CP(=O)(OC)OC)cc3)nc(OC)c2cc1OC`, for which the Change in the data set on Rattus norvegicus [1] is listed as less than -52%; in the data set with Rattus norvegicus [2] it was less than -48%. The molecule further registered a logP in data set [3] of 3.75.

Take `CCOP(=O)(Cc1ccc(-c2nc3ccc(Br)cc3c(=O)n2Cc2ccc(Br)cc2F)cc1)OCC`: the Change in the data set on Rattus norvegicus [1] is -16%; with Rattus norvegicus [2] it was -1%.

Take `CCOP(=O)(Cc1ccc(-c2nc(OCc3ccccc3)c3cc(OC)c(OC)cc3n2)cc1)OCC`: the Change in the data set on Rattus norvegicus [1] is on record as less than -40%; in the data set with Rattus norvegicus [2], less than -21%.

As to `C=CCOc1nc(-c2ccc(CP(=O)(OCC)OCC)cc2)nc2ccc(Br)cc12`, the Change in the data set on Rattus norvegicus [1] is reported as -18%; in the data set with Rattus norvegicus [2], -2%.

For `CCOP(=O)(Cc1ccc(-c2nc(Oc3ccccc3)c3cc(Br)ccc3n2)cc1)OCC`, the Change in the data set with Rattus norvegicus [1] was less than 16%; with Rattus norvegicus [2], 4%. Also, in data set [3], the logP amounted to 7.67.

For the molecule `CCOP(=O)(Cc1ccc(-c2nc3ccccc3c(=O)n2C)cc1)OCC`, the values for the Change with Rattus norvegicus [1] and with Rattus norvegicus [2] were less than 31% and 38%, respectively. Besides, the logP in data set [3] is 3.29.

In the case of `COc1cc2nc(-c3ccc(CP(=O)(OC(C)C)OC(C)C)cc3)nc(OC)c2cc1OC`, the results for the Change with Rattus norvegicus [1] and in the data set on Rattus norvegicus [2] were less than -81% and less than -60%, respectively. Further, the logP in data set [3] was 5.53.

Take `COc1cc2nc(-c3ccc(CP(=O)(OC(C)C)OC(C)C)cc3)n(C)c(=O)c2cc1OC`: the Change is given as -8% in the data set with Rattus norvegicus [4], less than -81% in the data set on Rattus norvegicus [1], -4% with Rattus norvegicus [5] and less than -58% in the data set with Rattus norvegicus [2]. In data set [3], this molecule displayed a logP of 4.2.

For `CCOc1nc(-c2ccc(CP(=O)(OCC)OCC)cc2)nc2ccc(Br)cc12`, the Change in the data set on Rattus norvegicus [1] is less than -29%; in the data set with Rattus norvegicus [2], -14%. In data set [3], the logP was 7.01.

Take `CCOP(=O)(Cc1ccc(-c2nc(OC)c3ccccc3n2)cc1)OCC`: the Change in the data set on Rattus norvegicus [1] is -5%; in the data set on Rattus norvegicus [2], 56%. In data set [3], this molecule gave a logP of 5.26.

As for `CCOP(=O)(Cc1ccc(-c2nc(OC)c3cc(Br)ccc3n2)cc1)OCC`, the Change in the data set on Rattus norvegicus [1] worked out at 2%; in the data set with Rattus norvegicus [2], 1%. In addition, in data set [3], the logP came out at 6.37.

Consider `CCOP(=O)(Cc1ccc(-c2nc3cc(OC)c(OC)cc3c(=O)n2C)cc1)OCC`, for which the Change with Rattus norvegicus [4] was -21%; in the data set with Rattus norvegicus [1], less than -86%; with Rattus norvegicus [5] it was -11%; in the data set with Rattus norvegicus [2], less than -51%. Besides, the logP in data set [3] was 3.41.

Consider `COc1cc2nc(-c3ccc(CP(=O)(OC(C)C)OC(C)C)cc3)nc(O)c2cc1OC`, for which the Change is listed as -32% with Rattus norvegicus [1] and less than -35% in the data set on Rattus norvegicus [2]. In data set [3], the log partition coefficient (logP) is 4.38.

With `CCOP(=O)(Cc1ccc(-c2nc(O)c3cc(OC)c(OC)cc3n2)cc1)OCC`, the Change was -37% in the data set with Rattus norvegicus [1] and less than -22% in the data set on Rattus norvegicus [2]. The molecule further registered a logP in data set [3] of 3.36.

As for `CCOP(=O)(Cc1ccc(-c2nc3ccc(Br)cc3c(=O)n2Cc2ccccc2)cc1)OCC`, the Change is recorded as less than -54% in the data set on Rattus norvegicus [1] and less than -34% in the data set with Rattus norvegicus [2]. Further, in data set [3], the logP came out at 5.17.

As for `COc1cc2nc(-c3ccc(CP(=O)(OC)OC)cc3)n(C)c(=O)c2cc1OC`, the Change in the data set on Rattus norvegicus [1] is recorded as less than -41%; with Rattus norvegicus [2], less than -27%. Besides, the logP in data set [3] is 2.65.

As to `CCOP(=O)(Cc1ccc(-c2nc(OCC(=O)O)c3cc(Br)ccc3n2)cc1)OCC`, the values for the Change in the data set on Rattus norvegicus [1] and in the data set on Rattus norvegicus [2] were -2% and -14%, respectively.

`CCOP(=O)(Cc1ccc(-c2nc3ccc(Br)cc3c(=O)n2C)cc1)OCC`: the Change with Rattus norvegicus [1] was less than -35%; in the data set with Rattus norvegicus [2] it was less than -16%. This molecule also yielded a logP in data set [3] of 4.09.

In the case of `C=CCn1c(-c2ccc(CP(=O)(OCC)OCC)cc2)nc2ccc(Br)cc2c1=O`, the Change in the data set on Rattus norvegicus [1] is less than -43%; in the data set on Rattus norvegicus [2] it was less than -25%.

Take `CCOP(=O)(Cc1ccc(C(=O)Nc2ccc(Br)cc2C#N)cc1)OCC` [IBROLIPIM]: the Change is -54% in the data set on Rattus norvegicus [4], less than -85% in the data set on Rattus norvegicus [1], -27% in the data set on Rattus norvegicus [5] and less than -69% in the data set with Rattus norvegicus [2]. The molecule further yielded a lipophilicity (logP) in data set [3] of 3.21.

Values taken from ChEMBL document CHEMBL1129741, “Synthesis and hypolipidemic activities of novel 2-[4-[diethoxyphosphoryl)methyl]phenyl]quinazolines and 4(3H)-quinazolinones” (J Med Chem, 1996).
